High-throughput results deposited in PubChem by Broad Institute.
E-selectin induc – E-selectin induction on HUVECs | P16581 | HUVEC E-selectin immunofluorescence imaging; normalized: neutral wells 0, TNF-alpha wells 100 | activation, % at 7.58 µM | hit rate 0.37% among 260,000 | AID 686992;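 active means mean E-selectin-positive cell signal at least 10% of the positive control, reached in at least 60% of replicates, without over 20% cell loss; inconclusive means no rule given, readout overlaps actives, possibly toxicity-flagged; inactive means the rest, including those meeting only one limit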
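System: HUVEC, human umbilical vein endothelial cells; quantity: 3,000 cells/well; buffer or medium: EGM-2 medium, gelatin-coated wells; dosing: single-point compound dose; detection: immunofluorescence imaging; evaluation: % PE-positive cells; benchmarks: TNF-alpha, DMSO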
DENV2 CPE – inhibitors of DENV2 cytopathic effect | DENV2-infected cells, cytopathic effect rescue, plate reader | CPE inhibition, % at 9.99 µM | hit rate 1.7% among 350,000 | AID 651640; in the data active means CPE inhibition above about 20%, passing the limit was not always enough; inconclusive means no clear call, values can overlap the other calls; tested in BHK-21 cells;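 further: 0% = median of neutral control wells and 100% = median of positive control wells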
SIRT5 inh – blocks human SIRT5 desuccinylation of peptide; Q9NXA8; Purified SirT5, succinyl-peptide AMC, trypsin-coupled fluorescence; inhibition, % at 15 µM; hit rate 1.1% among 330,000; in the data active means inhibition above about 15%; inconclusive means no clear call, values can overlap the other calls
Target sequence (Q9NXA8 whole entry, looked up): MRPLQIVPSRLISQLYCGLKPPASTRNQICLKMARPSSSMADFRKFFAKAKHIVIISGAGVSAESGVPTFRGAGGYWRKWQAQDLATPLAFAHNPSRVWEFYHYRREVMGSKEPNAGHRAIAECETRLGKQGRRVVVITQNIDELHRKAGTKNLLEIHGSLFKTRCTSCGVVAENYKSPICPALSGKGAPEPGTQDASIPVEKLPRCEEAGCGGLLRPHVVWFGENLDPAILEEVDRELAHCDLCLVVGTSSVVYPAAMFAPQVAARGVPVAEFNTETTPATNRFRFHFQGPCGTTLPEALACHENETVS
* marks the source's active call; other numbers are inactive results; ? = inconclusive; nt = no result given. Rows were chosen to be rich in hits. Some 2.8% of all compounds tested hit in one or more screens of this group.

SMILES	E-selectin induc	DENV2 CPE	SIRT5 inh
CN1c2ccc(-c3ccc(C#N)cc3)cc2[C@@H]2[C@@H](CCN2C(=O)Nc2ccccc2F)[C@@H]1CO	0	42*	-16
COc1ccc(-c2nc3c(C)cc(Br)cn3c2Cc2cccc(F)c2)cc1OC	0	89*	-2
COc1ccc(CCC(=O)Nc2cc(S(=O)(=O)N3CCOCC3)ccc2OC(C)C)cc1	0	70*	-2
C[C@H]1CCCCO[C@H](CN(C)S(=O)(=O)c2cn(C)cn2)[C@@H](C)CN([C@@H](C)CO)C(=O)c2cc(NC(=O)Nc3ccc(F)cc3)ccc2O1	0	0	8
CO[C@@H]1CN(C)C(=O)c2ccc(NC(=O)c3nc4ccccc4s3)cc2OC[C@@H](C)N(Cc2ccncc2)C[C@H]1C	0	2	4
C[C@@H]1CN([C@@H](C)CO)C(=O)c2cc(NS(=O)(=O)c3ccc(F)cc3)ccc2O[C@H]1CN(C)C	0	14	0
C/C=C/c1ccc2c(c1)O[C@H](CN(C)C(=O)CN1CCOCC1)[C@@H](C)CN([C@H](C)CO)S2(=O)=O	1	-5	3
CCN1[C@H](C(=O)Nc2nccs2)[C@@H](CO)[C@@H]2Cn3c(ccc(/C=C/c4ccccc4)c3=O)[C@@H]21	0	-2	nt
CO[C@H]1CN(C)C(=O)c2cc(NS(=O)(=O)CC(F)(F)F)ccc2OC[C@@H](C)NC[C@H]1C	0	-2	-4
CN(CC(=O)Nc1ccccc1C(=O)NC1CC1)Cc1ccccc1F	nt	78*	-4
COc1ccc2c3c([nH]c2c1)[C@@H](CO)N(C(=O)c1cnccn1)CC31CN(C(=O)c2cnccn2)C1	0	-11	nt
COc1ccc(-c2nc3cc(C)c(Br)c(C)n3c2Cc2ccc(C)cc2)cc1OC	0	-1	4
Cc1ccccc1-c1ccc([C@@H]2[C@@H](CO)N3CCCCN(S(C)(=O)=O)C[C@@H]23)cc1	0	20	2
Cn1ccc2c(N3CCOCC3)cc3c(c21)C1CCC3O1 (stereo unspecified)	-2	48*	-14
N#CCC1(O)C(=O)N(Cc2ccccc2)c2ccccc21 (stereo unspecified)	0	0	22*
Cc1ccc(S(=O)(=O)N2CC[C@@H]3[C@@H](CO)Nc4ccc(Br)cc4[C@@H]32)cc1	0	?	3
CCCn1nc2cc(C(=O)NCc3ccc4c(c3)OCO4)ccc2c1OCC	0	-2	nt
C/C=C/c1cnc2c(c1)C(=O)N([C@@H](C)CO)C[C@H](C)[C@H](CN(C)S(=O)(=O)c1ccccc1)O2	0	-7	-1
O=C(Nc1ccncc1)c1ccc2c(c1)S(=O)(=O)c1ccccc1C2=O	0	53*	nt
O=C(NN1C(=O)/C(=C/C=C/c2ccccc2)SC1=S)c1ccncc1	nt	3	22*
O=C(O)c1c2c(nc3ccccc13)/C(=C/c1cccc([N+](=O)[O-])c1)CCC2	nt	-2	97*
COc1ccccc1NC(=O)N[C@H]1CC[C@H](CC(=O)NCc2ccc(Cl)c(Cl)c2)O[C@H]1CO	0	-8	-5
COc1ccccc1S(=O)(=O)N(C)C[C@@H]1Oc2cc(C#CCC3CCCC3)ccc2S(=O)(=O)N([C@@H](C)CO)C[C@@H]1C	0	-4	17*
Cc1noc(C)c1NC(=O)Nc1ccc2c(c1)C(=O)N([C@H](C)CO)C[C@H](C)[C@@H](CN(C)C(=O)Nc1ccc(C(F)(F)F)cc1)OCCCC[C@H](C)O2	0	-16	21*
Cc1ccc(S(=O)(=O)Nc2ccc3c(c2)C(=O)N([C@@H](C)CO)C[C@H](C)[C@H](CN(C)S(=O)(=O)c2ccc(Cl)cc2)OCCCC[C@@H](C)O3)cc1	0	-24	nt
SMILES	E-selectin induc	DENV2 CPE	SIRT5 inh
C[C@@H]1CN([C@H](C)CO)C(=O)c2cc(NS(C)(=O)=O)ccc2O[C@@H](C)CCCCO[C@H]1CN(C)S(=O)(=O)c1ccc(F)cc1	0	27*	3
COc1cccc(NC(=O)N(C)C[C@H]2Oc3cc(C#CC4(O)CCCC4)ccc3S(=O)(=O)N([C@@H](C)CO)C[C@@H]2C)c1	1	4	4
C[C@@H]1CCCCO[C@H](CN(C)Cc2ccccc2)[C@@H](C)CN([C@@H](C)CO)C(=O)c2cc(NC(=O)Nc3ccccc3)ccc2O1	nt	-19	-3
C[C@H](NC(=O)C[C@@H]1CC[C@H](NC(=O)C2CCOCC2)[C@@H](CO)O1)c1ccccc1	0	1	4
C[C@@H]1CN([C@H](C)CO)C(=O)Cc2cc(NS(=O)(=O)c3cccs3)ccc2O[C@H]1CN(C)Cc1ccc(C(=O)O)cc1	nt	17	-4
O=C(Nc1ccc(F)cc1)N1CC(=O)N2[C@H](CO)[C@@H](c3ccc(-c4ccc(F)cc4)cc3)[C@@H]2C1	-1	6	5
CC(=O)N(C)C[C@@H]1Oc2cc(C#CCC3CCCC3)ccc2S(=O)(=O)N([C@H](C)CO)C[C@H]1C	0	6	3
